Test results taken from ChEMBL document CHEMBL2331117 (J Med Chem, 2013).
pIC50: −log10 of the molar value. Active and inactive are the calls of the source. The rule behind the calls is not given here.

Key:
Mus musculus [1] = assay: In vivo inhibition of mTORC1-mediated phosphorylation of 4EBP1 at ([…]) in human PC3 cells xenografted into athymic nude mouse at 100 mg/kg, po after 32 hrs by Western blotting analysis relative to control; type: functional; conditions: PC-3, 32 h
Procedure, shortened: (§1)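 PC-3 cells grown in DMEM with 20% FBS were implanted subcutaneously at 3 × 10^6 cells in ice-cold HBSS into the hindflank of 5−8 week old male nude mice. At tumor size 200−500 mg, mice received a single oral dose of 100 mg/kg. Plasma and tumors were collected at 1, 4, 8, 16, 24 and 32 h. Tumor lysates from each group (n = 5) were pooled. Phospho-proteins were quantified by Western blot and normalized to α-tubulin.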

[2] = Clearance in Beagle dog at 3 mg/kg, iv; type: ADME, organism-based, Canis lupus familiaris; design: dose 3 mg/kg, route intravenous; conditions: in vivo
Procedure, shortened: (§2)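 Single-dose PK: female athymic nude mice (10 mg/kg), female CD rats and male beagle dogs (3 mg/kg), male cynomolgus monkeys (3 mg/kg), given iv and by oral gavage. Solution in EPW (5% ethanol/45% PEG400/water), with 1:2 HCl (m/m) for mouse, rat and dog and 1:1.5 HCl (m/m) for monkey. Plasma levels followed over 24 h.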

Mus musculus [3] = assay: In vivo inhibition of mTORC1-mediated phosphorylation of pS6 at (serine 240/244) in human MCF7 cells xenografted into athymic nude mouse at 100 mg/kg, po after 1 hr by Western blotting analysis relative to control; type: functional; conditions: MCF7, 1 h
Procedure, shortened: (§3)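 MCF-7 cells (DMEM, 10% FBS) were implanted subcutaneously at 5 × 10^6 cells in 50% cold HBSS/50% growth-factor-reduced matrigel into the hindflank of 5−8 week old female nude mice. At tumor size 40−150 mg, mice received a single oral dose of 100 mg/kg. Tumor lysates were pooled per group. Phospho-AKT (S473, T308), p70S6K (T389), S6 (S240/244) and 4E-BP1 (T37/46) were measured by Western blot normalized to α-tubulin.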

[4] = Plasma concentration in athymic mouse plasma xenografted with human PC3 cells at 100 mg/kg, po after 4 hrs; type: ADME, organism-based, PC-3; design: dose 100 mg/kg, route oral
[5] = Volume of distribution at steady state in Beagle dog at 3 mg/kg, iv; type: ADME, organism-based, Canis lupus familiaris; design: dose 3 mg/kg, route intravenous; conditions: in vivo, read-out: Vdss
Mus musculus [6] = assay: Toxicity in athymic nude mouse assessed as body weight loss at 100 mg/kg, po relative to control; type: organism-based; design: dose 100 mg/kg, route oral; conditions: in vivo
[7] = Tmax in Beagle dog at 3 mg/kg, po; type: ADME, organism-based, Canis lupus familiaris; design: dose 3 mg/kg, route oral; conditions: in vivo
[8] = target: Serine/threonine-protein kinase mTOR (Homo sapiens) (UniProt P42345); assay: Competitive inhibition of mTOR (unknown origin) in presence of ATP
Mus musculus [9] = assay: In vivo inhibition of mTORC2-mediated phosphorylation of AKT at […] in human PC3 cells xenografted into athymic nude mouse at 100 mg/kg, po after 32 hrs by Western blotting analysis relative to control; type: functional; conditions: PC-3, 32 h
Procedure, shortened: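 Human PC-3 cells were implanted subcutaneously into the hindflank of male nude mice aged 5−8 weeks, at 3 × 10^6 cells (passages 10−14, >95% viability) in ice-cold HBSS. At a tumor size of 200−500 mg, mice got one oral 100 mg/kg dose. Tumors were taken at 1, 4, 8, 16, 24 and 32 h. Lysates (n = 5 per group) were pooled, and phospho-AKT (T308) was read by Western blot, normalized to α-tubulin.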

[10] = Drug uptake in tumor of athymic mouse xenografted with human PC3 cells at 100 mg/kg, po after 1 hr; type: ADME, organism-based, Neoplasm, PC-3; design: dose 100 mg/kg, route oral; conditions: read-out: Drug uptake
Procedure, shortened: (§4)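 PC-3 cells (3 × 10⁶, passages 10–14, in ice-cold HBSS) were implanted sc in 5–8 week old male nude mice. Tumors of 200–500 mg received a single oral 100 mg/kg dose. Plasma and tumor were collected at 1, 4, 8, 16, 24 and 32 h and homogenized in buffer. Lysates were pooled per group (n = 5), and phospho-proteins were measured by Western blot normalized to α-tubulin.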

Mus musculus [11] = assay: In vivo inhibition of mTORC1-mediated phosphorylation of pS6 at (serine 240/244) in human MCF7 cells xenografted into athymic nude mouse at 100 mg/kg, po after 4 hrs by Western blotting analysis relative to control; type: functional; conditions: MCF7, 4 h; procedure, shortened: as §3
[12] = Drug uptake in tumor of athymic mouse xenografted with human MCF7 cells at 100 mg/kg, po after 32 hrs; type: ADME, organism-based, Neoplasm; design: dose 100 mg/kg, route oral; conditions: read-out: Drug uptake
Mus musculus [13] = assay: In vivo inhibition of mTOR1-mediated phosphorylation of p70S6K at […] in human PC3 cells xenografted into athymic nude mouse at 100 mg/kg, po after 8 hrs by Western blotting analysis relative to control; type: functional; conditions: PC-3, 8 h; procedure, shortened: as §4
[14] = AUC (0 to infinity) in cynomolgus monkey at 3 mg/kg, iv; type: ADME, organism-based, Macaca fascicularis; design: time infinity, dose 3 mg/kg, route intravenous; conditions: plasma; procedure, shortened: as §2
Mus musculus [15] = assay: In vivo inhibition of mTORC2-mediated phosphorylation of AKT at serine 473 in human PC3 cells xenografted into athymic nude mouse at 100 mg/kg, po after 8 hrs by Western blotting analysis relative to control; type: functional; conditions: PC-3, 8 h; procedure, shortened: as §1
[16] = target: Serine/threonine-protein kinase pim-1 (Homo sapiens, UniProt P11309); assay: Inhibition of PIM1 (unknown origin)
[17] = Metabolic stability in monkey liver microsomes after 30 mins; type: ADME, Macaca mulatta, Microsome; conditions: rhesus monkey, read-out: Stability
[18] = Plasma concentration in athymic mouse plasma xenografted with human PC3 cells at 100 mg/kg, po after 16 hrs; type: ADME, organism-based, PC-3; design: dose 100 mg/kg, route oral
[19] = Oral bioavailability in cynomolgus monkey at 3 mg/kg; type: ADME, organism-based, Macaca fascicularis; conditions: in vivo
Procedure, shortened: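 Male cynomolgus monkeys received 3 mg/kg intravenously and by oral gavage as a solution in EPW (5% ethanol/45% PEG400/water + 1:1.5 HCl m/m).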

Mus musculus [20] = assay: In vivo inhibition of mTORC1-mediated phosphorylation of 4EBP1 at ([…]) in human PC3 cells xenografted into athymic nude mouse at 100 mg/kg, po after 4 hrs by Western blotting analysis relative to control; type: functional; conditions: PC-3, 4 h; procedure, shortened: as §1
[21] = Drug uptake in tumor of athymic mouse xenografted with human MCF7 cells at 100 mg/kg, po after 1 hr; type: ADME, organism-based, Neoplasm; design: dose 100 mg/kg, route oral; conditions: read-out: Drug uptake
Mus musculus [22] = assay: In vivo inhibition of mTORC1-mediated phosphorylation of p70S6K at […] in human PC3 cells xenografted into athymic nude mouse at 100 mg/kg, po after 16 hrs by Western blotting analysis relative to control; type: functional; conditions: PC-3, 16 h; procedure, shortened: as §1
[23] = target: Phosphatidylinositol 4,5-bisphosphate 3-kinase catalytic subunit beta isoform (Homo sapiens, UniProt P42338); assay: Inhibition of PI3Kbeta (unknown origin)
Mus musculus [24] = assay: In vivo inhibition of mTORC1-mediated phosphorylation of 4EBP1 at ([…]) in human PC3 cells xenografted into athymic nude mouse at 100 mg/kg, po after 1 hr by Western blotting analysis relative to control; type: functional; conditions: PC-3, 1 h; procedure, shortened: as §1
Mus musculus [25] = assay: In vivo inhibition of mTORC2-mediated phosphorylation of AKT at serine 473 in human MCF7 cells xenografted into athymic nude mouse at 100 mg/kg, po after 32 hrs by Western blotting analysis relative to control; type: functional; conditions: MCF7, 32 h; procedure, shortened: as §3
[26] = Plasma protein binding in human at 5 uM; type: ADME, cell-free; conditions: read-out: PPB (converted)

Serine/threonine-protein kinase pim-1, sequence (P11309 whole entry): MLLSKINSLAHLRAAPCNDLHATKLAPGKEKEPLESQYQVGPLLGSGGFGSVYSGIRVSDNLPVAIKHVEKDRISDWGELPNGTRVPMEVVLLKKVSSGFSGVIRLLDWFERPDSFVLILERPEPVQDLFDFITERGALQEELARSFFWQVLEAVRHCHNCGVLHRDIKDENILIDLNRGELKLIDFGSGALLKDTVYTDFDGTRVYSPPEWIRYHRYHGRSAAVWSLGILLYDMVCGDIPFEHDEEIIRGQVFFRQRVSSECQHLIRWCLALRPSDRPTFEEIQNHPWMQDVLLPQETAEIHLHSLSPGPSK
Phosphatidylinositol 4,5-bisphosphate 3-kinase catalytic subunit beta isoform, sequence (P42338 whole entry, canonical isoform): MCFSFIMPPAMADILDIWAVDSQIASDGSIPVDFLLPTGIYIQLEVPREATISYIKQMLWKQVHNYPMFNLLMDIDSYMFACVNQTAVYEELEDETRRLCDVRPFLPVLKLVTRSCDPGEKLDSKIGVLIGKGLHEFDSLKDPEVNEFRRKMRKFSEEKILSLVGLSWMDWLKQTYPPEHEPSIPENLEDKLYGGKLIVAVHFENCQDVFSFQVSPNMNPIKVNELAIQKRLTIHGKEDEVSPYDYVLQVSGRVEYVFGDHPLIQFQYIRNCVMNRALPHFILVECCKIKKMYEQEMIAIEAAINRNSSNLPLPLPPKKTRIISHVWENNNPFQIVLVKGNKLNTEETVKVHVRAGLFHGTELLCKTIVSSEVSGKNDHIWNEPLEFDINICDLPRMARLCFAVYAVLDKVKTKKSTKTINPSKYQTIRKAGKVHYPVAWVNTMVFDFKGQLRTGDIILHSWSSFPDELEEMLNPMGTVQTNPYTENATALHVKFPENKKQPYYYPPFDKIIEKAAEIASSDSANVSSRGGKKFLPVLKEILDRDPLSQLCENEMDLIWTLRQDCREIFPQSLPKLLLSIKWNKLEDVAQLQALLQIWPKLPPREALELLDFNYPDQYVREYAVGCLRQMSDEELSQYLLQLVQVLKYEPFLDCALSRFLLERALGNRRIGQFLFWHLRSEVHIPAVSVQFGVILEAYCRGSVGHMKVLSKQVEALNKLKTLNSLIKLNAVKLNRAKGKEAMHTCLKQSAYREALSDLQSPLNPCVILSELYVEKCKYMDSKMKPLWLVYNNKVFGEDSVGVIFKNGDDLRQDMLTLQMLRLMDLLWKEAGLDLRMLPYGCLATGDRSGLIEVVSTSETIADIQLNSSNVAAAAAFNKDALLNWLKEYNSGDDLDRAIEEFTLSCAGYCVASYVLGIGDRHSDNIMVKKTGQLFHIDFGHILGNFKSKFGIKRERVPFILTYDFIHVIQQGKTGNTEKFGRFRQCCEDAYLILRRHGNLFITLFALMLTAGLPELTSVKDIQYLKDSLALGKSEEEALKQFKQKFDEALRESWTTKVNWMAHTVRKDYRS

clearance [2]: 9.97 mL/min/kg
concentration at 4 h [4]: 21.3 µM
Vd [5]: 3.15 L/kg
Tmax [7]: 1 h
inhibition [8]: Active
concentration at 1 h [10]: 28.8 µM
concentration at 32 h [12]: 100 nM
AUC(0-inf) [14]: 1.31 µM·h
pIC50 [16]: < 5.46
remaining at 0.5 h [17]: 65%
concentration at 16 h [18]: 6.17 µM
bioavailability [19]: 53.4%
concentration at 1 h [21]: 36.1 µM
pIC50 [23]: < 5.30
fraction unbound at 5 µM [26]: 0.14
Compound: Cc1c(C(=O)N2CCOc3ccc(-c4ccc(N)nc4)cc3C2)ccc(S(C)(=O)=O)c1F
inhibition in vivo at 100 mg/kg (Mus musculus [1]): 33%
inhibition in vivo at 100 mg/kg (Mus musculus [3]): 96%
Activity (Mus musculus [6]): 2.8%
inhibition in vivo at 100 mg/kg (Mus musculus [9]): -3%
inhibition in vivo at 100 mg/kg (Mus musculus [11]): 94%
inhibition in vivo at 100 mg/kg (Mus musculus [13]): 92%
inhibition in vivo at 100 mg/kg (Mus musculus [15]): 83%
inhibition in vivo at 100 mg/kg (Mus musculus [20]): 84%
inhibition in vivo at 100 mg/kg (Mus musculus [22]): 66%
inhibition in vivo at 100 mg/kg (Mus musculus [24]): 94%
inhibition in vivo at 100 mg/kg (Mus musculus [25]): 11%
